Calls of active or inactive are those of the source. The rule behind the calls is not given here.

The values below come from ChEMBL document CHEMBL1150397, “Towards the first inhibitors of trihydroxynaphthalene reductase from Curvularia lunata: synthesis of artificial substrate, homology modelling and initial screening” (Bioorg Med Chem, 2008).

A short description of assay [1]: (§1) Inhibition of recombinant Curvularia lunata trihydroxynaphthalene reductase. An outline of the steps:
(§2)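 GST-fusion 3HNR from C. lunata expressed in E. coli BL21-AI, bound on glutathione-Sepharose, thrombin-cleaved, purity checked by SDS-PAGE. Initial rates of DDBO oxidation with NADP+ reduction followed at 340 nm (NADPH absorbance), 25 °C. Conditions: 0.2 µM enzyme, 100 µM DDBO, 500 µM coenzyme, 100 mM phosphate pH 7.0, 1% final DMF. Compounds screened at 100 µM; IC50 determined over 5–200 µM where screening inhibition exceeded 35%.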

The test system of the next assay is Curvularia lunata. Described as §1. As to conditions: for inhibition: concentration not given here. Summed up:
as §2

`CCOC(=O)c1cc(=O)c2cc(C)ccc2o1`: in assay [1], the IC50 is 120 µM.

For `COc1ccc2cc([C@H](C)C(=O)O)ccc2c1`, the inhibition in the assay with Curvularia lunata was determined as 9%. Still for that read-out and setting: next, `Cc1ccc(-c2cc(C(F)(F)F)nn2-c2ccc(S(N)(=O)=O)cc2)cc1`: 17%. With `CCOc1ccc(NC(C)=O)cc1`, the result with Curvularia lunata was inactive. Take `CCOC(=O)c1cc(=O)c2cc(C)cc([N+](=O)[O-])c2o1`: the half-inhibitory concentration (IC50) in assay [1] was determined as 167 µM. For `COc1ccc2cc(CCC(C)=O)ccc2c1` [NABUMETONE], the 50% inhibitory concentration (IC50) in assay [1] is 111 µM. Regarding `O=C1CC(=O)c2ccccc21`, the half-inhibitory concentration (IC50) in assay [1] was 66 µM.

`O=C(O)Cc1ccccc1Nc1c(Cl)cccc1Cl` [DICLOFENAC SODIUM]: the 50% inhibitory concentration (IC50) in assay [1] amounted to 108 µM.

In the case of `CC(C)Cc1ccc(C(C)C(=O)O)cc1` (configuration not stated), the outcome in the assay on Curvularia lunata was inactive. Turning to `CC(C(=O)O)c1cccc(C(=O)c2ccccc2)c1` (configuration not stated), the outcome in the assay with Curvularia lunata was inactive. For `CC(=O)Nc1ccc(O)cc1`, in the assay on Curvularia lunata, the outcome was inactive. `CCc1cccc2c3c([nH]c12)C(CC)(CC(=O)O)OCC3` (configuration not stated) [ETODOLAC]: in assay [1], the IC50 is 17 µM.

The term IC50 denotes the concentration that gives 50% inhibition. A word on the inhibition: it is the change of the read-out against control, counted positive when it falls.
